Screening data deposited in PubChem BioAssay by several laboratories.
This is a sample that favours compounds with a hit; in the whole collection about 2.2% have one here.
PKD1 inh: blocks activity of human protein kinase D1. Q15139. PKD1 kinase fluorescence polarization assay. inhibition, % (no concentration beside the values). 200,000 compounds, 0.056% hits; in the data active = inhibition above about 50%
p97 inhibitor: inhibitors of human p97 ATPase | inhibition, % at 8 µM | recombinant p97 ATPase, Kinase-Glo ATP luminescence, 3 h | 220,000 compounds, 0.42% hits | AID 1481; in the data active = inhibition above about 15%
Target sequence (P55072 whole entry, looked up): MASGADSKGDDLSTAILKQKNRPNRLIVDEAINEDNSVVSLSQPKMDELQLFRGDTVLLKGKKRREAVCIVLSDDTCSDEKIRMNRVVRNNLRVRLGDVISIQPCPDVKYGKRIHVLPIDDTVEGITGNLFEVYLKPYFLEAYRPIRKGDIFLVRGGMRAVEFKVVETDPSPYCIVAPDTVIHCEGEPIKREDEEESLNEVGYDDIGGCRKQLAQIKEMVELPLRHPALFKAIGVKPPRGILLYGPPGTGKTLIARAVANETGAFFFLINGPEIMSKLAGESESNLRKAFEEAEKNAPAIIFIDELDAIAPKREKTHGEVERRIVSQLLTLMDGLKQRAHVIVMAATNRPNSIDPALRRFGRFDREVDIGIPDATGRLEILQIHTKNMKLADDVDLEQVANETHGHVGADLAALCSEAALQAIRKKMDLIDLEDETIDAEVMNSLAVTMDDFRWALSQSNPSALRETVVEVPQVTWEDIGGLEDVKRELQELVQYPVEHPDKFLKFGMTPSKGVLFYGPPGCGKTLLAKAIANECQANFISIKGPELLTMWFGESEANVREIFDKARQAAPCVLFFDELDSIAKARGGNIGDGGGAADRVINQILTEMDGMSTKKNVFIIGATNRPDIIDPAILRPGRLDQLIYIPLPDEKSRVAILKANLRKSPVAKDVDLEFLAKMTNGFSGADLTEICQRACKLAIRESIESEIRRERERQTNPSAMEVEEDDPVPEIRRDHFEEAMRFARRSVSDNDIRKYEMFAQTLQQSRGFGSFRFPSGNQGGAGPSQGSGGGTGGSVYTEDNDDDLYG
RBBP9 inhibitor: blocks human serine hydrolase RBBP9; 220,000 compounds, 0.2% hits; recombinant RBBP9, FP-Rh probe fluorescence polarization; AID 1515; O75884; inhibition, % at 7.94 µM;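 active = inhibition above the campaign mean of all tested compounds plus 3 SD, cut at about 14% in these data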
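Controls: DMSO-treated enzyme wells and wells lacking RBBP9 | Material: RBBP9 protein | Technique: Fluorescence polarization | Replication: Single well per compound, no replicates | Buffer or medium: Tris-NaCl-Pluronic buffer, pH 8.0 | Timing: 30 min compound preincubation, 45 min probe labeling, 25 °C | Read-out basis: Percent inhibition from mP, scaled between DMSO and no-protein wells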
Redox H2O2 prof: compounds producing H2O2 with reducing agent – biochemical, NIH compound library profiling, artefact control for MLSCN library redox annotation, primary screen. DTT-dependent redox cycling H2O2, phenol red/HRP absorbance; 100% = 100 µM peroxide control, 0% = buffer. AID 878. 200,000 compounds, 0.03% hits. activation, % at 10 µM;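 active = activation of at least 50% relative to the plate's high and low controls in the primary single-dose screen; inactive = activation below 50%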;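 note: compound incubated with DTT at 0.8 mM final as the reducing agent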
Wee1 degr inh: blocks degradation of human Wee1 kinase | 220,000 compounds, 1.2% hits | reporter increase, % at 5 µM | HeLa Luc-Wee1K328M stability, luciferase luminescence; 100% = proteasome inhibitor MG132 effect | AID 1321;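 active = activation above the mean of all tested compounds plus 3 SD, set per screening run, cut at about 8.8% in these data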;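 note: cells exposed to compound for 20 h before luminescence read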
Arbovirus inh: arbovirus infection inhibition | arbovirus infection cell-based antiviral screen | inhibition, % at 10 µM | 200,000 compounds, 0.37% hits; in the data active = inhibition above about 30%
Numbers stand for hits; - = inactive; . = not tested or not shown.

SMILES	PKD1 inh	p97 inhibitor	RBBP9 inhibitor	Redox H2O2 prof	Wee1 degr inh	Arbovirus inh
COc1ccc(-c2nnc(-c3ccc(Br)o3)o2)cc1OC	-	-	-	-	-	34
CCCc1ccc(C(=O)NC(=O)c2ccccc2O)cc1	.	-	-	.	-	.
CC(C)CCOc1ccc(/C=C2\CCn3c2nc2cc(C(=O)O)ccc2c3=O)cc1	-	-	-	-	-	37.8
NS(=O)(=O)c1ccc(CNC(=O)c2cc(-c3cccs3)nc3ccccc23)cc1	.	-	-	.	-	.
S=C(NCCc1ccccc1)N1CCn2cccc2C1c1cccnc1 (stereo unspecified)	-	-	-	-	-	-
CCOc1c(Cl)cc(C(=O)Nc2ccccc2C(=O)O)cc1Cl	-	-	-	-	-	43
CC(C)CCNC(=O)NC(=O)COC(=O)C1CCN(S(=O)(=O)c2ccccc2F)CC1	-	-	-	-	-	-
CCN(C(=O)CSc1nnc(-c2ccc(Cl)cc2)n1C)C1CCS(=O)(=O)C1 (stereo unspecified)	-	-	-	-	-	-
Nc1cccc2nc3ccccc3cc12	-	-	-	-	-	-
O=C(Nc1ccccc1)c1ccc(=O)n(Cc2ccc(F)c(F)c2)c1	-	-	-	-	-	-
COc1ccc(CCNC(=O)C(C(=O)c2ccccc2)n2ccccc2=O)cc1OC (stereo unspecified)	-	-	-	-	11	-
O=C(c1cc(C(=O)c2ccco2)cc(C(=O)c2ccco2)c1)c1ccco1	-	-	-	-	11	-
COc1ccc(CNC(=O)CCS(=O)(=O)c2cccc3nonc23)cc1	-	-	-	-	-	-
Nc1c(S(=O)(=O)c2ccccc2)cnc2c(-c3ccc(F)cc3)cnn12	-	-	-	-	-	-
C#CCOCCOCCOCCNc1nc(N2CCN(C(=O)C([C@@H](C)CC)n3cc(C(N)CC(C)C)nn3)CC2)nc(N2CCN(C(=O)[C@H](CCC(=O)O)n3cc(C(N)CC(C)C)nn3)CC2)n1 (stereo partly specified)	-	-	-	-	-	-
COc1ccc(NC(=O)CCl)cn1	.	24.7	-	.	-	.
CN(C)S(=O)(=O)c1cccc(NC(=O)COC(=O)c2cccc(S(=O)(=O)N3CCc4ccccc4C3)c2)c1	-	-	-	-	11	-
Cc1ccc(CNC(=O)Nc2cccs2)cc1	-	-	-	-	9.1	-
O=C(NC(=S)N1CCN(C/C=C/c2ccccc2)CC1)c1ccco1	-	-	-	-	9.6	-
COc1ccc(C(=O)Cn2nc(CNc3ccc(Br)cc3)[n+]3c2CCCCC3)cc1	-	-	-	-	-	-
Cc1ccc(-n2nc(C)c(NC(=O)CCl)c2C)cc1	-	-	-	-	-	34.8
CCOC(=O)N/N=C/C=C/c1ccccc1[N+](=O)[O-]	-	-	-	-	9.2	-
O=C(CCS(=O)(=O)c1cccc2nsnc12)NCc1ccccc1Cl	-	-	-	-	-	-
O=C(N/N=C/C=C/c1ccccc1)c1n[nH]c2c1CCC2	-	-	-	-	9.1	-
CCN1C(=O)/C(=C\c2cccn2-c2ccc([N+](=O)[O-])cc2)N(CC)C1=S	-	-	-	-	9.5	-
SMILES	PKD1 inh	p97 inhibitor	RBBP9 inhibitor	Redox H2O2 prof	Wee1 degr inh	Arbovirus inh
CC(=O)Nc1nc(COc2ccccc2)cs1	-	-	-	-	-	-
CCN1CCCC1CNC(=O)C1CCN(C(=O)c2cc3sccc3n2Cc2ccc(F)cc2)CC1 (stereo unspecified)	-	-	-	-	11.8	-
Cc1ccc(NC(=O)COC(=O)C2=COCCO2)c([N+](=O)[O-])c1	-	-	-	-	9.3	-
O=C(N/N=C/c1cccc(OC(=O)N2CCOCC2)c1)c1cccs1	-	-	-	-	9.1	-
CC(C)CNC(=O)c1cccc(NC(=O)CCc2ccccc2)c1	-	-	-	-	10	-
O=c1cc(-c2ccc([N+](=O)[O-])cc2)c2ccc(O)cc2o1	-	-	-	-	-	-
CCOC(=O)CC(NC(=O)c1ccc(C)cc1)c1ccc(OC)cc1 (stereo unspecified)	-	-	-	-	-	-
Cn1c(=O)c2c(nc(OCc3ccc4c(c3)OCO4)n2Cc2ccccc2Cl)n(C)c1=O	-	-	-	-	9.2	-
CCc1ccc(Nc2ccc(S(=O)(=O)N3CCOCC3)cc2[N+](=O)[O-])cc1	-	-	-	-	9.7	-
O=C(c1cc([N+](=O)[O-])cc([N+](=O)[O-])c1)N1CCOCC1	-	-	-	-	-	-
Cc1nnc(SCC(=O)N2CCN(S(=O)(=O)c3ccccc3)CC2)[nH]c1=O	-	-	-	-	-	-
CCn1c2ccccc2c2cc(CN3CCN(S(=O)(=O)Cc4ccccc4)CC3)ccc21	-	-	-	-	-	-
CCOC(=O)CCSc1n[nH]c(=S)s1	.	-	-	.	-	.
O=C(/C=C/c1ccccc1Cl)c1ccc(O)cc1	.	-	-	.	-	.
N#C/C(=C/c1ccc(C(=O)O)cc1)C(=O)Nc1ccccc1	-	-	-	-	9.0	-
Cc1cccn2c(=O)c(C=O)c(NCc3ccccc3)nc12	.	-	-	.	-	.
CCOC(=O)C1CCN(c2ncnc3c2cnn3-c2ccc(OC)cc2)CC1	-	-	-	-	9.1	-
O=C(O)C1Cc2ccccc2CN1C(=O)CSc1nnc2ccccn12 (stereo unspecified)	-	-	-	-	-	-
c1ccc(-c2noc(-c3cccc4ccccc34)n2)nc1	-	-	-	-	9.1	-
CC(C)n1c(=S)[nH]c2scc(-c3cccs3)c2c1=O	.	-	-	.	9.1	.
Oc1ccc2ccccc2c1/C=N/c1nccs1	-	-	-	-	-	-
COc1ccc(NC(=O)C(=O)N/N=C/c2cc(C)n(-c3cccc(Cl)c3Cl)c2C)c(OC)c1	-	-	-	-	-	32.2
COc1ccc2c(=O)cc(-c3ccccc3F)oc2c1	.	-	-	.	9.4	.
O=C(/C=C/c1ccc2c(c1)OCCCO2)c1ccc2ccccc2c1O	-	-	-	-	-	31.6
CCOCCCNC(=O)c1c(N)n(-c2ccc3c(c2)OCO3)c2nc3ccccc3nc12	.	-	-	.	9.4	.
CC(C)CCN1CCN(Cc2cccn2-c2cccnc2)CC1CCO (stereo unspecified)	-	-	-	-	-	-
O=C(N/N=C/c1ccc(F)cc1)c1cc(-c2ccc3c(c2)OCO3)n[nH]1	.	-	-	.	-	.
CCc1nnc(NC(=O)C2COc3ccccc3O2)s1 (stereo unspecified)	-	-	-	-	-	-
CN(C)CC#Cc1cncc(C(=O)NNC(=O)Nc2ccc(Cl)cc2)c1	.	-	-	.	-	.
